{"data": "Results from different studies", "mreB": "mreB (Escherichia coli, UniProt P0A9X4)", "Cnr2": "Cannabinoid receptor 2 (Cnr2, Mus musculus, UniProt P47936)", "pol": "pol (Feline immunodeficiency virus, UniProt P16088)", "G protein-coupled receptor 88": "G protein-coupled receptor 88 (Homo sapiens, UniProt Q9GZN0)", "CTSL": "Procathepsin L (CTSL, Homo sapiens, UniProt P07711)", "note": "Each line is one published result; the experiments were not run side by side."}
{"SMILES": "NC1CCCCc2c1[nH]c1ccc(Cl)c(Cl)c21 (stereo not drawn)", "target": "mreB", "test": "ATPase activity, inhibitor, absorbance", "quantity": "IC50", "result": "25 µM"}
{"SMILES": "CCOC(=O)[C@](CC)(CCC[S+]([O-])CCOCCOCCNC(=O)OC(C)(C)C)NC(=O)c1ccc(C2CC2)c(Cc2ccc(F)cc2)n1 (stereo partly drawn)", "target": "Cnr2", "test": "ligand displacement, radioligand", "conditions": "cell membranes", "quantity": "Ki", "result": "0.09 µM"}
{"SMILES": "NCCCNC1CCCCc2c1[nH]c1ccc(Br)cc21 (stereo not drawn)", "target": "mreB", "test": "ATPase activity, inhibitor, absorbance", "quantity": "IC50", "result": "25 µM"}
{"SMILES": "Cc1ccnc2c1NC(=O)c1cccnc1N2C1CC1", "target": "pol", "test": "binding, SPR", "quantity": "Kd", "result": "185 µM"}
{"SMILES": "CCCC#Cc1ccc([C@@H](CO)C(=O)N[C@H](C)c2ccccc2)cc1", "target": "G protein-coupled receptor 88", "test": "cAMP, agonist, TR-FRET", "quantity": "EC50", "result": "0.204 µM"}
{"SMILES": "Cc1cc(/C=C/C#N)cc(C)c1Nc1ccnc(Nc2ccc(C#N)cc2)n1", "target": "pol", "test": "binding, SPR", "quantity": "Kd", "result": "16 µM"}
{"SMILES": "CCOC(=O)C(CC)(CCCSCCOCCOCCOCCNC(=O)OC(C)(C)C)NC(=O)c1ccc(C2CC2)c(Cc2ccc(F)cc2)n1 (stereo not drawn)", "target": "Cnr2", "test": "ligand displacement, radioligand", "conditions": "cell membranes", "quantity": "Ki", "result": "0.117 µM"}
{"SMILES": "CC[C@H]1NC(=O)[C@@H]2CSC(=N2)[C@H](Cc2ccccc2)N(C)C(=O)[C@@H]2CCCN2C(=O)[C@H](C(C)C)N(C)C(=O)[C@H](Cc2ccccc2)OC(=O)[C@H](C)[C@@H](C)NC(=O)[C@@H]([C@@H](C)O)NC(=O)[C@@H](CC(C)C)N(C)C(=O)[C@@H]2CSC1=N2", "target": "CTSL", "test": "enzyme activity, inhibitor", "quantity": "IC50", "result": "20.4 µM"}
{"SMILES": "COC(=O)[C@H](CCC(=O)Nc1cccc2c1ccn2Cc1cccc(C(N)=O)c1)NC(=O)OCc1ccccc1", "target": "NAD-dependent protein deacetylase sirtuin-1 (SIRT1, Homo sapiens, UniProt Q96EB6)", "test": "enzyme activity, inhibitor", "quantity": "IC50", "result": "67 µM"}
{"SMILES": "O=[As](O)(O)c1ccc(Cc2ccc([As](=O)(O)O)cc2)cc1", "target": "Autotaxin (ENPP2, Homo sapiens, UniProt Q13822)", "test": "enzyme activity, inhibitor, absorbance", "conditions": "pH 8", "quantity": "Ki", "result": "0.026 µM"}
{"SMILES": "C=CC(O)CO (stereo not drawn)", "target": "Cytochrome P450 2E1 (Cyp2e1, Rattus norvegicus, UniProt P05182)", "test": "enzyme activity, inhibitor", "system": "Fischer 344 rat, liver microsomes", "conditions": "30 min", "quantity": "IC50", "result": "1000 µM"}
{"SMILES": "O=C(NCc1ccc(F)cc1)c1cccc(Nc2ccc(-c3ccccc3)nn2)c1", "target": "Anoctamin-2 (ANO2, Homo sapiens, UniProt Q9NQ90)", "test": "ion flux, inhibitor", "quantity": "IC50", "result": "8.2 µM"}
{"SMILES": "Cc1nonc1Cn1nnc2c(N3CC[C@H](O)C3)nc(C(C)(C)C)nc21", "target": "Cnr2", "test": "cAMP, agonist", "quantity": "EC50", "result": "0.0002 µM"}
{"SMILES": "CC(C)C[C@@H]1C(=O)N[C@H]([C@@H](C)O)C(=O)N[C@H](C)[C@@H](C)C(=O)O[C@@H](Cc2ccccc2)C(=O)N(C)[C@@H](C(C)C)C(=O)N2CCC[C@H]2C(=O)N(C)[C@H](Cc2ccccc2)C2=N[C@@H](CS2)C(=O)N[C@H](C)C2=N[C@@H](CS2)C(=O)N1C", "target": "CTSL", "test": "enzyme activity, inhibitor", "quantity": "IC50", "result": "21.3 µM"}
{"SMILES": "CCOC(=O)C(CC)(CCCSCCOCCOCCOCCOCCNC(=O)OC(C)(C)C)NC(=O)c1ccc(C2CC2)c(Cc2ccc(F)cc2)n1 (stereo not drawn)", "target": "Cnr2", "test": "ligand displacement, radioligand", "conditions": "cell membranes", "quantity": "Ki", "result": "0.093 µM"}
{"SMILES": "O=P(O)(O)Oc1cccc(OP(=O)(O)O)c1", "target": "Signal transducer and activator of transcription 5B, SH2 (STAT5B, Homo sapiens, UniProt P51692)", "test": "ligand displacement, FP", "quantity": "IC50", "result": "55 µM"}
{"SMILES": "CC(C)c1cccc(NC(=O)C2CC(=O)Nc3ccccc32)c1 (stereo not drawn)", "target": "CTSL", "test": "enzyme activity, inhibitor, FRET", "quantity": "IC50", "result": "16.8 µM"}
{"SMILES": "CCOC(=O)C(CC)(CCCSCCOCCOCCNc1ccc([N+](=O)[O-])c2nonc12)NC(=O)c1ccc(C2CC2)c(Cc2ccc(F)cc2)n1 (racemic)", "target": "Cnr2", "test": "cAMP, agonist", "quantity": "EC50", "result": "0.102 µM"}
{"SMILES": "NC1CCCCc2c1[nH]c1ccc(Br)cc21 (stereo not drawn)", "target": "mreB", "test": "ATPase activity, inhibitor, absorbance", "quantity": "IC50", "result": "44 µM"}
{"SMILES": "Cc1nc([C@@](C)(CC2CC2)NC(=O)c2cc(OCC(F)(F)F)c(C3CC3)cn2)no1", "target": "Cnr2", "test": "ligand displacement, radioligand", "conditions": "cell membranes", "quantity": "Ki", "result": "0.006 µM"}
{"SMILES": "C[C@H](N)Cn1ncc2ccc3c(c21)CCCO3", "target": "Alpha-1B adrenergic receptor (Adra1b, Rattus norvegicus, UniProt P15823)", "test": "ligand displacement, radioligand", "quantity": "IC50", "result": "74 µM"}
{"SMILES": "NC(=O)[C@@H]1CC(F)(F)CN1C(=O)c1ccc(N2CC(F)(F)C2)c(OCC2CC2)n1", "target": "Cnr2", "test": "cAMP, agonist", "quantity": "EC50", "result": "0.003 µM"}
{"SMILES": "CC[C@@H](C)COc1ccc([C@@H](CO)C(=O)N[C@H](C)c2ccccc2)cc1", "target": "G protein-coupled receptor 88", "test": "cAMP, agonist, TR-FRET", "quantity": "EC50", "result": "3.09 µM"}
{"SMILES": "Cc1cc(SCc2sc(-c3ccc(C(F)(F)F)c(F)c3)nc2C)ccc1OCC(=O)O", "target": "Thyroid hormone receptor beta (THRB, Homo sapiens, UniProt P10828)", "test": "reporter gene, antagonist, luciferase", "quantity": "IC50", "result": "25.8 µM"}
